Read-outs that look alike come from different tables or passages of the source.
How the values were obtained:
[1] = target: T1, human intelectin-1 (hItln-1) (Homo sapiens, UniProt Q8WWA0); assay: Biolayer interferometry; format: binding; settings: for ΔΔG relative free energy of binding compared to KDO: column KDO; for ΔΔG relative free energy of binding compared to KO: column KO; for ΔΔG relative free energy of binding compared to Galf: column Galf; for ΔΔG relative free energy of binding compared to Glycerol 1-phosphate: column Glycerol 1-phosphate
[2] = target: T1, human intelectin-1 (hItln-1); assay: ELISA of hItln-1 binding to immobilized BSA-conjugated monosaccharides; settings: for binding to hItln-1 by ELISA: saccharide conjugated in multiple copies to BSA and immobilized; for Kd by ELISA: BSA-conjugated heptose sugars, single-site binding fit
Outline: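 Sugar–BSA conjugates were adsorbed in PBS (1.5 μM sugar), 1 h RT, then blocked with 5% BSA in HEPES-T for 2 h. Serially diluted Strep-hItln-1 in HEPES-T + BSA was bound 2 h RT. Detection used anti-Strep-tag HRP (1:10,000, 2 h RT), then TMB quenched with 2 M H2SO4, read at 450 nm. One-site binding fit gave Kd. Mean ± SEM, n = 2 technical replicates.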

hItln-1 = settings: cited from earlier work
[3] = ΔΔG = 0.593 (kcal/mol) ln(IC50,row/IC50,column)

T1 sequence (Q8WWA0 19-313): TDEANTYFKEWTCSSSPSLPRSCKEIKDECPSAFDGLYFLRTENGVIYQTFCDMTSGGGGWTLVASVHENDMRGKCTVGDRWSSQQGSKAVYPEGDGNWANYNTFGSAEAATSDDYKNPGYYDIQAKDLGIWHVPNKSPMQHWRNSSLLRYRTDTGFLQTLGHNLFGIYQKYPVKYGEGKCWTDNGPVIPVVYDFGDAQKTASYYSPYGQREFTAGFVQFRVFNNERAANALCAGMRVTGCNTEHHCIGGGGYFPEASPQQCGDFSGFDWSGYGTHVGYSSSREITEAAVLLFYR

SMILES	ΔΔG relative free energy of binding compared to KDO [1, 3] [kcal/mol]	ΔΔG relative free energy of binding compared to KO [1, 3] [kcal/mol]	binding to hItln-1 by ELISA [2]	IC50 value higher than that of allyl-KO ([1]; ratio of IC50 values) [fold]	ΔΔG relative free energy of binding compared to D,D-heptose ([1]; ΔΔG = 0.593 (kcal/mol) ln(IC50,row/IC50,column), column D,D-heptose) [kcal/mol]	ΔΔG relative free energy of binding compared to Galf [1, 3] [kcal/mol]	ΔΔG relative free energy of binding compared to Glycerol 1-phosphate [1, 3] [kcal/mol]	Kd by ELISA [2]	binding to hItln-1 (hItln-1)	binding to hItln-1 (hItln-1; listed as N-acetyl neuraminic acid)	IC50 [1] [µM]
OC[C@@H](O)[C@@H]1O[C@@H](O)[C@H](O)[C@H]1O [Galf, β-D-galactofuranose]	0.1	0.6	bound	–	–	–	–	–	–	–	–
OC[C@H](O)[C@H]1O[C@H](O)[C@@H](O)[C@@H](O)[C@@H]1O [L,D-heptose, L-glycero-α-D-manno-heptose]	2.0	2.4	no measurable binding	80	1.2	2.0	1.9	could not be determined	–	–	–
O=P(O)(O)OC[C@H](O)CO [Glycerol 1-phosphate, D-glycerol 1-phosphate]	0.2	0.7	–	–	–	0.1	–	–	–	–	–
OC[C@@H](O)[C@H]1O[C@H](O)[C@@H](O)[C@@H](O)[C@@H]1O [D,D-heptose, D-glycero-α-D-manno-heptose]	0.9	1.3	no measurable binding	–	–	0.8	0.7	could not be determined	–	–	–
CC(=O)N[C@H]1[C@H]([C@H](O)[C@H](O)CO)OC(O)(C(=O)O)C[C@@H]1O (stereo partly shown) [sialic acid, N-acetyl neuraminic acid]	–	–	–	–	–	–	–	–	not a ligand	does not bind	–
C=CCO[C@@]1(C(=O)O)O[C@H]([C@H](O)CO)[C@H](O)[C@H](O)[C@@H]1O [KO, prop-2-en-1-yl D-glycero-alpha-D-talo-oct-2-ulopyranosidonic acid]	–	–	bound	–	–	-0.6	–	–	–	–	700
